The first experiment is filed under the species Homo sapiens. Put plainly: Inhibitory activity of Ca-ionophore-A23187-induced Leukotriene B4 (LTB4) release in human polymorphonuclear leukocytes at the dose of 1 micro M concentration.
Details: not given
In kind it is functional. In a few lines: (§1)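 Human PMNs isolated from heparinized blood of healthy, medication-free donors (dextran sedimentation, Ficoll–Paque). DMSO stocks diluted into Ca/Mg-free Dulbecco's PBS. Cells (2.5 × 10^6/mL, PBS with Ca2+/Mg2+) preincubated with compound 15 min at 28 °C with shaking, then stimulated 10 min with A23187 (2.5 μM final). Stopped with EGTA (10 mM final), centrifuged, supernatant LTB4 measured by RIA.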
The Inhibition is the change of the read-out against control, counted positive when it falls. With `CCOC(=O)C(Cc1c[nH]cn1)Nc1nc2cc(C(C)C)ccc2o1` (configuration not stated), the Inhibition is 26%. Still for that read-out and setting: to `CCOC(=O)C(Cc1cncn1CC)Nc1nc2cc(C(C)C)ccc2o1` (configuration not stated) belongs 59%.

The species entered for a further experiment is Homo sapiens. Put plainly: Inhibitory activity of Ca-ionophore-A23187-induced Leukotriene B4 (LTB4) release in human polymorphonuclear leukocytes. Format: functional.
Details: not given
In a few lines: as §1
With `CN1CCN(CC(Nc2nc3cc(Cl)ccc3o2)c2ccccc2)CC1` (configuration not stated), the Inhibition came to 21%.

Broadly, the IC50 is the concentration at which inhibition is half-maximal. Low readings indicate higher potency, high ones lower potency. The compound `c1ccc(C(CC2CCCCC2)Nc2nc3ccccc3o2)cc1` (stereo in doubt; 26a) showed an IC50 of 8 nM. Still for that read-out and setting: as for `c1ccc(C(CC2CCCCC2)Nc2nc3ccccc3o2)cc1` (stereo in doubt; 26b), the figure is 6 nM. In turn, `c1ccc(C(CC2CCCCC2)Nc2nc3ccccc3o2)cc1` (stereo in doubt; 26c) came in with an IC50 of 340 nM.

With `Fc1ccc(CC(Nc2nc3cc(Cl)ccc3o2)c2ccccn2)cc1` (stereo in doubt; 59a), half-maximal inhibition (IC50) was put at 20 nM. The same measure, in the same setting: to `Fc1ccc(CC(Nc2nc3cc(Cl)ccc3o2)c2ccccn2)cc1` (stereo in doubt; 59c) belongs 320 nM.

Still in this experiment, the particulars now being: Homo sapiens.
The compound `CSCC(Cc1ccccc1)Nc1nc2cc(C(C)C)ccc2o1` (configuration not stated) gave an IC50 of 13 nM. In the case of `COc1ccc2oc(NC(Cc3ccccc3)c3ccccc3)nc2c1` (configuration not stated), inhibition was half-maximal at 9 nM (IC50). The same measure, in the same setting: to `Fc1ccc(CC(Nc2nc3cc(F)ccc3o2)c2ccccn2)cc1` (configuration not stated) belongs 21 nM; to `CCOC(=O)C(Cc1ccccc1)Nc1nc2ccccc2s1` (configuration not stated), 360 nM. The compound `CCOCC(Cc1ccc(F)cc1)Nc1nc2cc(C(C)C)ccc2o1` (configuration not stated) showed an IC50 of 41 nM. Take `CC(=O)Nc1ccc2oc(NC(CC3CCCCC3)c3ccccc3)nc2c1` (configuration not stated): the IC50 was determined as 78 nM. On the same count and under the same terms, to `CCCCc1ccc2nc(NC(Cc3ccc(Cl)cc3)C(=O)OCC)sc2c1` (configuration not stated) belongs 180 nM; to `CCOC(=O)C(Cc1ccc(Cl)cc1)Nc1nc2ccc(C(C)C)cc2s1` (configuration not stated), 330 nM. Same read-out and setting: as for `CCOC(=O)C(Cc1ccccc1)Nc1nc2cc(C(C)C)ccc2o1` (configuration not stated), the figure is 0.5 nM. Still for that read-out and setting: to `CN(C)S(=O)(=O)c1ccc2oc(NC(Cc3ccc(F)cc3)c3ccccn3)nc2c1` (configuration not stated) belongs 50 nM; to `Cc1ccc2oc(NC(CC3CCCCC3)c3cccnc3)nc2c1` (configuration not stated), 20 nM.

In the case of `CN(C)C(=O)c1ccc2oc(NC(CC3CCCCC3)c3ccccc3)nc2c1` (configuration not stated), the IC50 is 170 nM. The same measure, in the same setting: as for `CCOC(=O)C(Cc1ccc(Cl)cc1)Nc1nc2ccccc2s1` (configuration not stated), the figure is 200 nM. Regarding `CNC(=O)C(CC1CCCCC1)Nc1nc2cc(C)ccc2o1` (configuration not stated), inhibition was half-maximal at 72 nM (IC50). Same read-out and setting: as for `CC(C)c1ccc2oc(NC(CN3CCOCC3)c3ccccc3)nc2c1` (configuration not stated), the figure is 52 nM. `CCOC(=O)C(Cc1ccccc1)Nc1nc2ccc(C(C)C)cc2o1` (configuration not stated): the IC50 was 220 nM.

Regarding `CCOC(=O)C(Cc1ccc(Br)cc1)Nc1nc2ccccc2s1` (configuration not stated), the IC50 was 150 nM. Consider `Fc1ccc(C(CC2CCCCC2)Nc2nc3ccccc3o2)cc1` (configuration not stated), for which the IC50 worked out at 170 nM. On the same count and under the same terms, as for `CCOC(=O)c1ccc2oc(NC(Cc3ccc(F)cc3)c3ccccn3)nc2c1` (configuration not stated), the figure is 27 nM; as for `CCOC(=O)C(Cc1ccc(F)cc1)Nc1nc2ccccc2s1` (configuration not stated), 330 nM. On the same count and under the same terms, as for `Cc1noc(C(Cc2ccc(F)cc2)Nc2nc3cc(C(C)C)ccc3o2)n1` (configuration not stated), the figure is 440 nM; as for `Clc1ccc2oc(NC(CN3CCSCC3)c3ccccc3)nc2c1` (configuration not stated), 48 nM; as for `CC(C)c1ccc2oc(NC(CC3CCCCC3)c3ccccc3)nc2c1` (configuration not stated), 6 nM. `CCOC(=O)C(CCc1ccccc1)Nc1nc2ccccc2s1` (configuration not stated) returned an IC50 of 520 nM.

For the compound `Clc1ccccc1C(CC1CCCCC1)Nc1nc2ccccc2o1` (configuration not stated), half-maximal inhibition (IC50) was put at 80 nM. Still for that read-out and setting: to `Cc1cccc(C(CC2CCCCC2)Nc2nc3ccccc3o2)c1` (configuration not stated) belongs 300 nM; to `O=[N+]([O-])c1ccc2oc(NC(Cc3ccc(F)cc3)c3ccccn3)nc2c1` (configuration not stated), 16 nM.

The compound `CC(=O)C(Cc1ccccc1)Nc1nc2ccc(C(C)C)cc2o1` (configuration not stated) yielded an IC50 of 350 nM. As to `O=C(O)c1ccc2oc(NC(CC3CCCCC3)c3ccccc3)nc2c1` (configuration not stated), inhibition was half-maximal at 150 nM (IC50). On the same count and under the same terms, to `CCOC(=O)c1ccc2oc(NC(CC3CCCCC3)c3ccccc3)nc2c1` (configuration not stated) belongs 45 nM. Still for that read-out and setting: to `Cc1ccc2oc(NC(CC3CCCCC3)c3ccncc3)nc2c1` (configuration not stated) belongs 190 nM; to `CCOC(=O)[C@H](Cc1ccccc1)Nc1nc2ccccc2s1`, 230 nM; to `COC(=O)[C@H](CC1CCCCC1)Nc1nc2ccccc2o1`, 5 nM. Still for that read-out and setting: as for `CCOC(=O)[C@@H](Cc1ccccc1)Nc1nc2ccccc2o1`, the figure is 1500 nM; as for `CC(C)c1ccc2oc(N[C@H](CN3CCCCC3)c3ccccc3)nc2c1`, 1200 nM; as for `Cc1ccc2oc(N[C@H](CC3CCCCC3)c3ccccn3)nc2c1`, 40 nM.

Compound `CCOC(=O)[C@H](Cc1ccccc1)Nc1nc2ccccc2o1` displayed an IC50 of 150 nM. Still for that read-out and setting: as for `CC(C)c1ccc2oc(N[C@@H](CN3CCCCC3)c3ccccc3)nc2c1`, the figure is 100 nM; as for `COC(=O)[C@@H](CC1CCCCC1)Nc1nc2ccccc2o1`, 100 nM; as for `CC(C)c1ccc2oc(NC(Cc3cccc(Cl)c3)c3ccccn3)nc2c1` (configuration not stated), 5 nM. `COCC(Cc1ccc(F)cc1)Nc1nc2cc(C(C)C)ccc2o1` (configuration not stated) returned an IC50 of 17 nM. Compared with the last compound, the IC50 is about 3.4-fold higher.

In the case of `CCOC(=O)C(Cc1ccc(Cl)cc1)Nc1nc2ccc(OC)cc2s1` (configuration not stated), the IC50 came to 230 nM. Same read-out and setting: as for `CC(C)c1ccc2oc(NC(Cc3ccc(F)cc3)c3ccccn3)nc2c1` (configuration not stated), the figure is 12 nM. With `Cc1nc(CC(Nc2nc3cc(C(C)C)ccc3o2)c2ccccn2)cs1` (configuration not stated), the IC50 came out at 29 nM.

The compound `COc1ccc2oc(NC(Cc3ccc(F)cc3)c3ccccn3)nc2c1` (configuration not stated) returned an IC50 of 11 nM. In turn, `CCOC(=O)C(Cc1ccccc1)Nc1nc2cc(CC)ccc2s1` (configuration not stated) yielded an IC50 of 12 nM.

In the case of `CC(C)c1ccc2oc(NC(Cc3ccc(Cl)cc3)c3ccccn3)nc2c1` (configuration not stated), the IC50 came out at 29 nM. On the same count and under the same terms, to `CCOC(=O)C(Cc1ccccc1)N(C)c1nc2ccccc2s1` (configuration not stated) belongs 1000 nM. Same read-out and setting: to `CS(=O)(=O)Nc1ccc2oc(NC(CC3CCCCC3)c3ccccc3)nc2c1` (configuration not stated) belongs 160 nM; to `CCCOCC(Cc1ccc(F)cc1)Nc1nc2cc(C(C)C)ccc2o1` (configuration not stated), 170 nM; to `c1ccc(CC(Nc2nc3ccccc3o2)c2ccccc2)cc1` (configuration not stated), 51 nM. The same measure, in the same setting: as for `c1ccc(CC(Nc2nc3ccccc3s2)c2ccccc2)cc1` (configuration not stated), the figure is 170 nM; as for `Clc1ccc2oc(NC(Cc3ccccc3)c3ccccc3)nc2c1` (configuration not stated), 23 nM.

`CCOC(=O)C(Cc1ccccc1)Nc1nc2ccc(CC)cc2s1` (configuration not stated) returned an IC50 of 240 nM. This IC50 is about 10-fold higher than that of the compound before. Still for that read-out and setting: as for `CCOC(=O)C(Cc1csc(C)n1)Nc1nc2cc(C(C)C)ccc2o1` (configuration not stated), the figure is 16 nM; as for `Fc1ccc(CC(Nc2nc3cc(C(F)(F)F)ccc3o2)c2ccccn2)cc1` (configuration not stated), 8 nM. `Cc1ccc2oc(NC(CC3CCCCC3)c3ccccn3)nc2c1` (configuration not stated) gave an IC50 of 4 nM. Compound `N#Cc1ccc2oc(NC(CC3CCCCC3)c3ccccc3)nc2c1` (configuration not stated) gave an IC50 of 15 nM. On the same count and under the same terms, to `Fc1ccc(CC(Nc2nc3cc(F)c(F)cc3o2)c2ccccn2)cc1` (configuration not stated) belongs 30 nM. With `COc1ccc(C(CC2CCCCC2)Nc2nc3ccccc3o2)cc1` (configuration not stated), half-maximal inhibition (IC50) required 550 nM.

`COc1ccc(CC(Nc2nc3cc([N+](=O)[O-])ccc3o2)c2ccccn2)cc1` (configuration not stated) gave an IC50 of 14 nM. On to `Cc1ccc2oc(N[C@@H](CC3CCCCC3)c3ccccn3)nc2c1` [ONTAZOLAST], for which inhibition was half-maximal at 1 nM (IC50).

For another experiment, the species on record is Homo sapiens. In words: Inhibitory activity of Ca-ionophore-A23187-induced Leukotriene B4 (LTB4) release in human polymorphonuclear leukocytes at the dose of 3 micro M concentration. Format: functional.
Details: not given
In a few lines:
as §1
Take `O=[N+]([O-])c1ccc2oc(NC(Cc3ccc(O)cc3)c3ccccn3)nc2c1` (configuration not stated): the Inhibition was found to be 27%. Consider `CCOC(=O)C(Cc1ccccc1)Cc1nc2ccccc2s1` (configuration not stated), for which the Inhibition was 56%. On the same count and under the same terms, as for `O=C(O)C(Cc1ccccc1)Nc1nc2ccccc2s1` (configuration not stated), the figure is -19%; as for `NC(=O)c1ccc2oc(NC(CC3CCCCC3)c3ccccc3)nc2c1` (configuration not stated), 35%. With `O=S1(=O)CCN(CC(Nc2nc3cc(Cl)ccc3o2)c2ccccc2)CC1` (configuration not stated), the Inhibition was found to be 46%.

For `CCOC(=O)C(Nc1nc2ccccc2s1)c1ccccc1` (configuration not stated), the Inhibition amounted to 61%.

Still in this experiment, the particulars now being: in the assay text read “0.3 micro M” for “3 micro M”.
Consider `OCc1ccc2oc(NC(CC3CCCCC3)c3ccccc3)nc2c1` (configuration not stated), for which the Inhibition was 41%.

Values taken from ChEMBL document CHEMBL1127687, “Benzoxazolamines and benzothiazolamines: potent, enantioselective inhibitors of leukotriene biosynthesis with a novel mechanism of action” (J Med Chem, 1994).
